Usually IC50 stands for the concentration that inhibits the measured activity by half. As usually defined, the pIC50 is the negative decadic logarithm of the IC50, by convention in mol/L. A low value points to a high IC50.

pIC50: −log10 of the molar value. Some results are limits rather than exact numbers.

Consider 31 compounds from ChEMBL document CHEMBL1128344 (J Med Chem, 1995).

System in one test: not listed separately
The test is described as follows: Inhibition of v-src from baculovirus culture.
Conditions: not given
A digest of the protocol:
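pp60v-src from v-src baculovirus-infected insect cells, bound via monoclonal antibody to 0.65 μm latex beads. Activity was measured as ³²P incorporation from [γ-³²P]ATP into poly[(glu)4(tyr)1] substrate.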
In the case of `CC(=O)C1C(=S)N(C)c2ccccc21` (configuration not stated), the half-inhibitory concentration (IC50) was > 50 µM.

`CN1C(=S)C(C(=O)c2ccco2)c2ccccc21` (configuration not stated): the half-inhibitory concentration (IC50) stood at 10.8 µM.

In the case of `CC1C(=S)N(C)c2ccccc21` (configuration not stated), the IC50 is > 100 µM.

For `CN1C(=S)C(C(=O)Nc2ccccc2)c2ccccc21` (configuration not stated), it took 10 µM to reach half-maximal inhibition (IC50).

On to `CN(C)CCCn1c(SSc2c(C(=O)Nc3ccccc3)c3ccccc3n2CCCN(C)C)c(C(=O)Nc2ccccc2)c2ccccc21`, for which the IC50 turned out to be 5.6 µM. Compared with the last compound, the IC50 is about 1.8-fold lower.

A further test deals with T1, Epidermal growth factor receptor (Homo sapiens, UniProt P00533). Nature of the test: Inhibition of EFGR tyrosine kinase from A431 cells. It is filed as cell-based. The conditions noted are these: A-431. A digest of the protocol: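 Enzyme source was the native EGFR complex in plasma membrane vesicles shed from cultured A431 epidermoid carcinoma cells. Kinase activity was measured as ³²P incorporation from added [γ-³²P]ATP into a 6:3:1 random copolymer of glutamate, alanine and tyrosine.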
T1 sequence (P00533 whole entry): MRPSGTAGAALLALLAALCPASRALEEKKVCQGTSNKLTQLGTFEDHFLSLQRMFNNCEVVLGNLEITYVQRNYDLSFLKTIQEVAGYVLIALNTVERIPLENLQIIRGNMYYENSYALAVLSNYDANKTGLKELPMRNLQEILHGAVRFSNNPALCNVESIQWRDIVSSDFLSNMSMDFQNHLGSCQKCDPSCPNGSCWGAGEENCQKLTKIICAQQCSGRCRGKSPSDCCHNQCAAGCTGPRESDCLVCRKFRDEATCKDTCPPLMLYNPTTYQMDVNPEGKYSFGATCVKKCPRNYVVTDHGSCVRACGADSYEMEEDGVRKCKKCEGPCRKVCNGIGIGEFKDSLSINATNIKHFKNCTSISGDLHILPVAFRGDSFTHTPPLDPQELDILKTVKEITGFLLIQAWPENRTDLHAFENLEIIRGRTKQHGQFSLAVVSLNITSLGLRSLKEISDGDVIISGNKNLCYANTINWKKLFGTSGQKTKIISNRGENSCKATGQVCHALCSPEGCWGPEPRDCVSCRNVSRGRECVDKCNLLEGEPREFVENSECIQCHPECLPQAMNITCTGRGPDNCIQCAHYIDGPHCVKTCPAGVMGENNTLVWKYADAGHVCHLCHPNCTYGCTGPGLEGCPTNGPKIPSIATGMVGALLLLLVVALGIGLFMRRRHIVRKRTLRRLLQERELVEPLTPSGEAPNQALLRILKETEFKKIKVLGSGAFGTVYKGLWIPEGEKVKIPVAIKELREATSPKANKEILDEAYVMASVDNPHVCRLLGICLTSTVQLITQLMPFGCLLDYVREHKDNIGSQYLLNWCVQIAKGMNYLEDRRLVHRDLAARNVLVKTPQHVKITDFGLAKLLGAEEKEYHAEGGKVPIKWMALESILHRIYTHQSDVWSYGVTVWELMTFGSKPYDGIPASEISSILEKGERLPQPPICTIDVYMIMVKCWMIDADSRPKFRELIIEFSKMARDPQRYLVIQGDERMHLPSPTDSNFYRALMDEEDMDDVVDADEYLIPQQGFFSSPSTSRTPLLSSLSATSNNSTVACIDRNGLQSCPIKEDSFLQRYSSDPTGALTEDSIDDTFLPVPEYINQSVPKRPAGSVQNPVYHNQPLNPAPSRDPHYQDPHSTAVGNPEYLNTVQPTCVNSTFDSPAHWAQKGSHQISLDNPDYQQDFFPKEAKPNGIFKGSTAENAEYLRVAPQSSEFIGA
As to `CN1C(=S)C(C(=O)c2ccccc2)c2ccccc21` (configuration not stated), the FC50 is > 100 µM.

For the compound `COC(=O)c1ccc(C(=O)C2C(=S)N(C)c3ccccc32)cc1` (configuration not stated), the FC50 is > 100 µM.

Consider `CC(=O)C1C(=S)N(C)c2ccccc21` (configuration not stated), for which the FC50 is > 100 µM.

With `CN1C(=S)C(C(=O)c2ccco2)c2ccccc21` (configuration not stated), the FC50 was > 100 µM.

For `CN1C(=S)C(C(=O)c2ccc(C(=O)O)cc2)c2ccccc21` (configuration not stated), the FC50 came to 8.7 µM.

`CC1C(=S)N(C)c2ccccc21` (configuration not stated): the FC50 is > 100 µM.

`CN1C(=S)C(C(=O)Nc2ccccc2)c2ccccc21` (configuration not stated) displayed an FC50 of 1 µM.

`CN(C)CCCn1c(SSc2c(C(=O)Nc3ccccc3)c3ccccc3n2CCCN(C)C)c(C(=O)Nc2ccccc2)c2ccccc21` returned an FC50 of 26 µM.

In the next test the target is T1, Epidermal growth factor receptor. Nature of the test: Inhibitory concentration compound against EFGR tyrosine kinase obtained from plasma membrane vesicles from cultured A431 cells. The test is classed as cell-free, A-431.
Conditions: not given
Consider `Cn1c(SSc2c(C(=O)Nc3cccs3)c3ccccc3n2C)c(C(=O)Nc2cccs2)c2ccccc21`, for which the negative logarithm of the IC50 (pIC50) was < 4.00.

For the compound `Cc1ccc(S(=O)(=O)c2c(SSc3[nH]c4ccccc4c3S(=O)(=O)c3ccc(C)cc3)[nH]c3ccccc23)cc1`, the pIC50 is 4.54.

In the case of `Cn1c(SSc2c(C(=O)Nc3ccncc3)c3ccccc3n2C)c(C(=O)Nc2ccncc2)c2ccccc21`, the negative-log IC50 (pIC50) was < 4.00.

Regarding `CNC(=O)c1c(SSc2[nH]c3ccccc3c2C(=O)NC)[nH]c2ccccc12`, the pIC50 is 5.21.

Regarding `Cn1c(SSc2c(C(=O)Nc3ccccc3)c3ccccc3n2C)c(C(=O)Nc2ccccc2)c2ccccc21`, the pIC50 was 4.96.

Regarding `COC(=O)c1ccccc1NC(=O)c1c(SSc2c(C(=O)Nc3ccccc3C(=O)OC)c3ccccc3n2C)n(C)c2ccccc12`, the pIC50 is < 4.00.

As to `Cc1c(SSc2c(C)c3ccccc3n2C)n(C)c2ccccc12`, the negative-log IC50 (pIC50) is < 4.00.

`Cn1c(SSc2c(C(=O)c3ccco3)c3ccccc3n2C)c(C(=O)c2ccco2)c2ccccc21` had a negative-log IC50 (pIC50) of 5.11.

In the case of `CCn1c(SSc2c(C(=O)Nc3ccccc3)c3ccccc3n2CC)c(C(=O)Nc2ccccc2)c2ccccc21`, the negative-log IC50 (pIC50) was < 4.00.

As for `Cn1c(SSc2c(C(=O)c3ccccc3)c3ccccc3n2C)c(C(=O)c2ccccc2)c2ccccc21`, the pIC50 is < 4.00.

For `O=C(NCc1ccccc1)c1c(SSc2[nH]c3ccccc3c2C(=O)NCc2ccccc2)[nH]c2ccccc12`, the pIC50 was 4.82.

In the case of `CN(C(=O)c1c(SSc2c(C(=O)N(C)c3ccccc3)c3ccccc3n2C)n(C)c2ccccc12)c1ccccc1`, the pIC50 is < 4.00.

On to `O=C(Nc1ccccc1)c1c(SSc2[nH]c3ccccc3c2C(=O)Nc2ccccc2)[nH]c2ccccc12`, for which the negative logarithm of the IC50 (pIC50) was 4.00.

As to `CNC(=O)c1c(SSc2c(C(=O)NC)c3ccccc3n2C)n(C)c2ccccc12`, the pIC50 is 5.74.

As for `Cn1c(SSc2c(C(=O)Nc3cccnc3)c3ccccc3n2C)c(C(=O)Nc2cccnc2)c2ccccc21`, the pIC50 was < 4.00.

`CN(C)CCNC(=O)c1c(SSc2c(C(=O)NCCN(C)C)c3ccccc3n2C)n(C)c2ccccc12` gave a pIC50 of 4.76.

Regarding `NC(Cc1c(SSc2[nH]c3ccccc3c2CC(N)C(=O)NCc2ccccc2)[nH]c2ccccc12)C(=O)NCc1ccccc1` (configuration not stated), the pIC50 was 5.48.

`Cn1c(SSc2c(C(=O)NCc3ccccc3)c3ccccc3n2C)c(C(=O)NCc2ccccc2)c2ccccc21` had a negative logarithm of the IC50 (pIC50) of 5.77.

For the compound `c1ccc(-c2c(SSc3[nH]c4ccccc4c3-c3ccccc3)[nH]c3ccccc23)cc1`, the negative-log IC50 (pIC50) is 4.00. This pIC50 is 1.77 log units lower than that of the compound before.

Take `COC(=O)c1cccc(NC(=O)c2c(SSc3c(C(=O)Nc4cccc(C(=O)OC)c4)c4ccccc4n3C)n(C)c3ccccc23)c1`: the pIC50 is < 4.00.

With `COC(=O)c1ccc(NC(=O)c2c(SSc3c(C(=O)Nc4ccc(C(=O)OC)cc4)c4ccccc4n3C)n(C)c3ccccc23)cc1`, the negative logarithm of the IC50 (pIC50) is < 4.00.

Regarding `Cn1c(SSc2c(C(=O)Nc3ccccn3)c3ccccc3n2C)c(C(=O)Nc2ccccn2)c2ccccc21`, the negative-log IC50 (pIC50) is 4.33.

Biological target in another test: not listed separately
Nature of the test: Inhibitory concentration of the against pp60v-src tyrosine kinase obtained from v-src baculovirus-infected insect cells.
Conditions: not given
In turn, `Cn1c(SSc2c(C(=O)Nc3ccccc3)c3cc(C(F)(F)F)ccc3n2C)c(C(=O)Nc2ccccc2)c2cc(C(F)(F)F)ccc21` gave a pIC50 of 5.24.

Turning to `Cn1c(SSc2c(C(=O)Nc3ccccc3)c3ccccc3n2C)c(C(=O)Nc2ccccc2)c2ccccc21`, the pIC50 is 5.49.
